pKi: −log10 of the molar value.
Tests used:
[1] = molecular target: Sodium-dependent serotonin transporter (Rattus norvegicus, UniProt P31652); assay: Displacement of [3H]citalopram from SERT in rat brain; assay type: tissue-based
Rattus norvegicus [2] = species on record: Rattus norvegicus; assay: Selectivity ratio of Ki for rat NET to Ki for DAT
How it was run: (§1)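 Ratio of Ki values from rat brain tissue displacement assays: [3H]WIN 35,428 for DAT, [3H]citalopram for SERT, [3H]nisoxetine for NET. Test agents were oxalate salts. Each Ki is the mean of three experiments run in triplicate.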

Rattus norvegicus [3] = species on record: Rattus norvegicus; assay: Selectivity ratio of Ki for rat NET to Ki for SERT; how it was run: as §1
[4] = molecular target: Sodium-dependent dopamine transporter (Rattus norvegicus, UniProt P23977); assay: Displacement of [3H]WIN-35428 from DAT in rat brain; assay type: tissue-based
Sodium-dependent dopamine transporter, sequence (P23977 whole entry): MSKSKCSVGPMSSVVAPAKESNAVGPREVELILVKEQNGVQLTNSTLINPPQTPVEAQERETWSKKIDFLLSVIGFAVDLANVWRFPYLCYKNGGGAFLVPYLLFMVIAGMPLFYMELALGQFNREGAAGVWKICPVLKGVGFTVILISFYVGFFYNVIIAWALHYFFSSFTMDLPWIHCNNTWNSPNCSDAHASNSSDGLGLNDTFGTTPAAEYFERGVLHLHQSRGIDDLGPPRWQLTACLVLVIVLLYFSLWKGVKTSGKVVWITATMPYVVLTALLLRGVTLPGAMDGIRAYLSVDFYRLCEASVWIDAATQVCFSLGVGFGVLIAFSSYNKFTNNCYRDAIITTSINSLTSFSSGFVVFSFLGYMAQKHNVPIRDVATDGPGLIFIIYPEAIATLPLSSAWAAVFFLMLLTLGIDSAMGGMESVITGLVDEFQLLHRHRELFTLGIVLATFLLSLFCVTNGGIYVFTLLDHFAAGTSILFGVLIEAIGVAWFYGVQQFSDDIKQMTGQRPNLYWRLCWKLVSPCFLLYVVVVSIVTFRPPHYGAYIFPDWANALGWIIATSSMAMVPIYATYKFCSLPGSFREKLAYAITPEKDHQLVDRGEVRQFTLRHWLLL
How it was run: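 Radioligand displacement from monoamine transporters in rat brain tissue: [3H]WIN 35,428 for DAT, [3H]citalopram for SERT, [3H]nisoxetine for NET. Test agents were used as oxalate salts, and Ki was derived from displacement. Values are mean ± SEM of three experiments, each run in triplicate.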

Rattus norvegicus [5] = species on record: Rattus norvegicus; assay: Selectivity ratio of Ki for rat DAT to Ki for SERT; how it was run: as §1
Transporter = Transporter (Rattus norvegicus, UniProt Q63380); assay: Displacement of [3H]nisoxetine from NET in rat brain; assay type: tissue-based
Transporter, sequence (Q63380 whole entry): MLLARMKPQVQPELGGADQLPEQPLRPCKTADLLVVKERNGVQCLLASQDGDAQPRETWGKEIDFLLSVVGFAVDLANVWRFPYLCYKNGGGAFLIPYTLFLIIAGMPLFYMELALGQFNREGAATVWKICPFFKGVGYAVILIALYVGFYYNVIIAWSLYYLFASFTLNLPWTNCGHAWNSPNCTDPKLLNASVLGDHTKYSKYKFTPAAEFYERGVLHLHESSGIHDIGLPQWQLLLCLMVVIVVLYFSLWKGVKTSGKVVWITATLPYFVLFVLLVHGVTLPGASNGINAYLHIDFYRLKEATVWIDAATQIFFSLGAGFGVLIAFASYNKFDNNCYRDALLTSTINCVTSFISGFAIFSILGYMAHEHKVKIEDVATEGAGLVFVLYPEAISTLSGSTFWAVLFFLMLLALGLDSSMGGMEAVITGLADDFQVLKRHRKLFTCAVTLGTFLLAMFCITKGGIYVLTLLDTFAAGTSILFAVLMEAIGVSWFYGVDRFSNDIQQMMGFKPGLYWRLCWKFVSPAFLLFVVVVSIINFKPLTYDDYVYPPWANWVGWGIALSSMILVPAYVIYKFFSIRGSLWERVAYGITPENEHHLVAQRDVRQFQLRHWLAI

Sodium-dependent serotonin transporter, sequence (P31652 whole entry): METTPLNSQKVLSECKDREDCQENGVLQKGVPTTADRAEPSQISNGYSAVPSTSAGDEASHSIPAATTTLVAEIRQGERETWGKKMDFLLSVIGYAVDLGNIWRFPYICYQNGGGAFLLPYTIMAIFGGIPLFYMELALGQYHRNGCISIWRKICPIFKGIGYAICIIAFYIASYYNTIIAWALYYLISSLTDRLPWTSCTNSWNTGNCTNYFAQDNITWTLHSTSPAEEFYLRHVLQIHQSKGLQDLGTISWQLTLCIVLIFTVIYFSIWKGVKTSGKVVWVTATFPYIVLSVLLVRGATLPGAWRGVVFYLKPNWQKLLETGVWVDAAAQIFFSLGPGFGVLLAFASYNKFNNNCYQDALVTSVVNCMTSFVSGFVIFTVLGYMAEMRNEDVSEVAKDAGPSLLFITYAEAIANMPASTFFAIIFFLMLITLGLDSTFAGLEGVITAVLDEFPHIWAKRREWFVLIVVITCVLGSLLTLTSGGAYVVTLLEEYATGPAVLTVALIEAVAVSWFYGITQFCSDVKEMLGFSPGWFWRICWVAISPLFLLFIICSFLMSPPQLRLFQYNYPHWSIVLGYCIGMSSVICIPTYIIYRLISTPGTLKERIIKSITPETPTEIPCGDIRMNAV

| Compound | pKi [1] | Ratio (Rattus norvegicus [2]) | Ratio (Rattus norvegicus [3]) | pKi [4] | Ratio (Rattus norvegicus [5]) | pKi (Transporter) |
| --- | --- | --- | --- | --- | --- | --- |
| Clc1ccc(C2=CC3CCC(C2)N3)cc1 (centres undefined) | 8.55 | 0.52 | 43 | 6.64 | 83 | 6.92 |
| Clc1ccc(CO[C@@]2(c3ccc(Cl)c(Cl)c3)C[C@H]3CC[C@@H](C2)N3)cc1Cl | 8.33 | 0.87 | 543 | 5.53 | 601 | 5.59 |
| Clc1ccc(C2=CC3CCC(C2)N3)cc1Cl (centres undefined) | 9.52 | 1.3 | 67 | 7.80 | 53 | 7.70 |
| Clc1ccc(CO[C@@]2(c3ccccc3)C[C@H]3CC[C@@H](C2)N3)cc1Cl | 10.21 | 62 | 16300 | 7.80 | 258 | 6.00 |
| Fc1ccc(C2=CC3CCC(C2)N3)cc1 (centres undefined) |  | 1.9 |  | 5.98 | 8.2 |  |
| Clc1ccc(CO[C@@]2(c3ccc(Cl)cc3)C[C@H]3CC[C@@H](C2)N3)cc1 | 10.00 | 38 | 23700 | 7.20 | 630 | 5.63 |
| Clc1ccc([C@]2(OCc3ccccc3)C[C@H]3CC[C@@H](C2)N3)cc1 | 7.19 | 10 | 26 | 6.76 | 2.7 | 5.76 |
| Clc1ccc(CO[C@@]2(c3ccc(Cl)c(Cl)c3)C[C@H]3CC[C@@H](C2)N3)cc1 |  | 5.4 | 246 |  | 46 |  |
| FC(F)(F)c1ccc(C2=CC3CCC(C2)N3)cc1 (centres undefined) | 8.74 |  | 432 | 5.83 | 830 | 6.11 |
| Clc1ccc([C@]2(OCc3ccccc3)C[C@H]3CC[C@@H](C2)N3)cc1Cl | 7.21 | 1.7 | 20 | 6.15 | 11 | 5.91 |
| c1ccc(CO[C@@]2(c3ccccc3)C[C@H]3CC[C@@H](C2)N3)cc1 | 6.61 |  |  | 6.93 | 0.47 |  |
| C1=C(c2ccccc2)CC2CCC1N2 (centres undefined) | 6.75 | 1.1 | 7.3 | 5.91 | 6.9 | 5.89 |
| Clc1ccc(CO[C@@]2(c3ccccc3)C[C@H]3CC[C@@H](C2)N3)cc1 | 8.21 | 4.6 | 17 | 7.66 | 3.6 | 7.00 |
| FC(F)(F)c1ccc([C@]2(OCc3ccccc3)C[C@H]3CC[C@@H](C2)N3)cc1 | 6.27 | 3.9 | 10 | 5.86 | 2.6 | 5.26 |
